{"data": "Results gathered from unrelated publications", "target": "LIM domain kinase 1 (LIMK1, Homo sapiens, UniProt P53667)", "note": "Each line is one published result; the experiments were not run side by side."}
{"Compound": "CS(=O)(=O)N1CCCC(NC(=O)[C@H](CCC2CCCCC2)NC(=O)c2ccc(CNC(=O)c3cnc4ccccn34)cc2)C1 (some centres unmarked)", "assay": "cell-free assay, competition with immobilised ligand", "setting": "0.1 µM", "remaining binding [%]": 75}
{"Compound": "N[C@H]1CCN(c2nccc(-c3cnn4ncccc34)n2)C1", "assay": "binding", "setting": "1 µM", "remaining binding [%]": 81}
{"Compound": "CC(=O)N1CCC(c2ccc(C(=O)NC(=N)N)cc2C(F)(F)F)CC1", "assay": "cell-free assay, competition with immobilised ligand", "setting": "1 µM", "remaining binding [%]": 100}
{"Compound": "Nc1ncc2c(n1)-c1c([nH]c3ccc(C#CC4CC4)cc13)CCCC2", "assay": "binding, competition with immobilised ligand", "setting": "1 µM", "remaining binding [%]": 96}
{"Compound": "O=C(c1ccc(Nc2ncc(Cl)c(-c3cc4ccccc4s3)n2)cc1)N1CCC(N2CCCC2)CC1", "assay": "binding, competition with immobilised ligand", "setting": "1 µM", "remaining binding [%]": 53}
{"Compound": "F[C@@H]1CCN(c2nccc(-c3cnn4ncccc34)n2)C1", "assay": "binding", "setting": "1 µM", "remaining binding [%]": 89}
{"Compound": "CCC(=O)N[C@H]1CC[C@@H](C(=O)N(C)c2ccc(-c3nc4ccccc4o3)cc2)C1", "assay": "cell-free assay, competition with immobilised ligand", "setting": "1 µM", "remaining binding [%]": 86}
{"Compound": "COc1ncc2cc3ccccc3nc2c1C#N", "assay": "cell-free assay, competition with immobilised ligand", "setting": "5 µM", "remaining binding [%]": 98}
{"Compound": "O=C(NCc1ncc(C(F)(F)F)cc1Cl)c1ccc2c(c1)C1(CCS(=O)(=O)CC1)[C@@H](C1CC1)N2S(=O)(=O)c1ccc(F)cc1", "assay": "cell-free assay, competition with immobilised ligand", "setting": "1 µM", "remaining binding [%]": 91}
{"Compound": "COc1cnc(Nc2cccc(S(N)(=O)=O)c2)nc1N1CCN(c2ccccc2)CC1", "assay": "binding, competition with immobilised ligand", "setting": "1 µM", "remaining binding [%]": 100}
{"Compound": "CC1CCCN1c1nccc(-c2cnn3ncccc23)n1 (centres unmarked)", "assay": "binding", "setting": "1 µM", "remaining binding [%]": 100}
{"Compound": "O=C(NCC1CCOCC1)c1n[nH]cc1NC(=O)c1c(F)cccc1F", "assay": "binding, competition with immobilised ligand", "setting": "1 µM", "remaining binding [%]": 100}
{"Compound": "CN(C)c1ncc(F)c(-c2cnn3ncccc23)n1", "assay": "binding", "setting": "1 µM", "remaining binding [%]": 89}
{"Compound": "COCCOc1nc(-c2ccc(Cl)nc2)nc2c1CN(C(=O)c1ncn3ccccc13)CC2", "assay": "cell-free assay, competition with immobilised ligand", "setting": "0.1 µM", "remaining binding [%]": 100}
{"Compound": "C=CC(=O)N1CCC(C(=O)NCC(=O)N2CCN(c3nc(-c4cnc(N)nc4C(F)F)nc(N4CCOCC4)n3)CC2)CC1", "assay": "binding, competition with immobilised ligand", "setting": "1 µM", "remaining binding [%]": 100}
{"Compound": "CNCc1ccccc1-c1csc([C@@H](C)Nc2nc(C)nc3cc(OC)c(OC)cc23)c1", "assay": "cell-free assay, competition with immobilised ligand", "setting": "1 µM", "remaining binding [%]": 99}
{"Compound": "CN(C)c1nccc(-c2cnc3ncccn23)n1", "assay": "binding", "setting": "1 µM", "remaining binding [%]": 100}
{"Compound": "O=C(c1ccc(Nc2nccc(-c3cc4ccccc4s3)n2)cc1)N1CCC(N2CCCC2)CC1", "assay": "binding, competition with immobilised ligand", "setting": "1 µM", "remaining binding [%]": 20}
{"Compound": "C[C@H]1CCN(c2nccc(-c3cnn4ncccc34)n2)C1", "assay": "binding", "setting": "1 µM", "remaining binding [%]": 91}
{"Compound": "O=C(c1ccc(Nc2ncc(Cl)c(-c3ccc(Cl)s3)n2)cc1)N1CCC(N2CCCC2)CC1", "assay": "binding, competition with immobilised ligand", "setting": "1 µM", "remaining binding [%]": 40}
